ChEMBL document CHEMBL2406989, “Design, synthesis and preliminary evaluation of a series of histone deacetylase inhibitors carrying a benzodiazepine ring” (Eur J Med Chem, 2013)
Activity calls are given as the source filed them. The rule behind the calls is not given here.

Legend:
[1] = tested on: NB-4; experiment: Induction of apoptosis in human NB4 cells after 48 hrs by Annexin V test; format: functional, cell-based; conditions: NB-4, 48 h
[2] = tested on: HCT-116; experiment: Antiproliferative activity against human HCT116 cells after 72 hrs by CellTiter-Glo assay; format: functional, cell-based; conditions: HCT-116, 72 h
[3] = tested on: K562; experiment: Antiproliferative activity against human K562 cells after 72 hrs by CellTiter-Glo assay; format: functional, cell-based; conditions: K562, 72 h
[4] = tested on: A549; experiment: Antiproliferative activity against human A549 cells after 72 hrs by CellTiter-Glo assay; format: functional, cell-based; conditions: A549, 72 h
[5] = target: T1, Protein deacetylase HDAC6 (Homo sapiens, UniProt Q9UBN7); experiment: Inhibition of full length His-tagged human recombinant HDAC6 expressed in baculovirus system using fluor de Lys as substrate by fluorometric analysis
T1 sequence (Q9UBN7 whole entry): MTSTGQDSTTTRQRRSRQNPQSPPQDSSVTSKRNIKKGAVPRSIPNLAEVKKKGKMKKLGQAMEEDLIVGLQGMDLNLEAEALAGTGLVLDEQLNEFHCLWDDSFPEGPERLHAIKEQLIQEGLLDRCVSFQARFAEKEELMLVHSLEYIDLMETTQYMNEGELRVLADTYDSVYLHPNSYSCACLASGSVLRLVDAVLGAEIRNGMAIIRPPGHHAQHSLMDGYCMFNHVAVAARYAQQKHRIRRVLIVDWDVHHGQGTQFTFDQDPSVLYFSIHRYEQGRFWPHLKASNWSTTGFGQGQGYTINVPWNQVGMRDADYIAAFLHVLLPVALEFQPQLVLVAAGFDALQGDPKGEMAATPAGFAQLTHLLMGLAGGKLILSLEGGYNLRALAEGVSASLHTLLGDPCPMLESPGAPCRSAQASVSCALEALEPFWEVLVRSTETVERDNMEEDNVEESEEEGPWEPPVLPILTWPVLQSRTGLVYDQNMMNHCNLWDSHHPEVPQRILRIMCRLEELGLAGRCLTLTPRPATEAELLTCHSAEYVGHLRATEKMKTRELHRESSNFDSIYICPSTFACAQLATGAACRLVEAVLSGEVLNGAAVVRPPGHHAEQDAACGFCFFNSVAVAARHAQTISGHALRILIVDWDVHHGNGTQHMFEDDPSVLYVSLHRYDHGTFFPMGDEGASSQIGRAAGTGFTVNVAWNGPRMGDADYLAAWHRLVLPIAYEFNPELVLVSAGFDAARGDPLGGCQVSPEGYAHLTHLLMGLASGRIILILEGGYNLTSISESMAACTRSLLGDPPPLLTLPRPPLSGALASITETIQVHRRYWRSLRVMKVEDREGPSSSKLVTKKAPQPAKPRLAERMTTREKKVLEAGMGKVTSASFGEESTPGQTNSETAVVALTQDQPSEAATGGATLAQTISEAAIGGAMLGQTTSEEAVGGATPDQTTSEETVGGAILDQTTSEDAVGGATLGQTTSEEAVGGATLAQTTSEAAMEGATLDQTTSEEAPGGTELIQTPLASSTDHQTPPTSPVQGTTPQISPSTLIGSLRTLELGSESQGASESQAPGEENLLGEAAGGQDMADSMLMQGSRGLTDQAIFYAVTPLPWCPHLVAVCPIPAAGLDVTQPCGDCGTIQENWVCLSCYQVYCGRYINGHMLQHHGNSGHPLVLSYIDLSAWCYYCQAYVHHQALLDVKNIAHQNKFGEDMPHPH

[6] = target: Histone deacetylase 1 (Homo sapiens, UniProt Q13547); experiment: Inhibition of full length His-tagged human recombinant HDAC1 expressed in baculovirus system using fluor de Lys as substrate by fluorometric analysis
Sequence of Histone deacetylase 1 (Q13547 whole entry): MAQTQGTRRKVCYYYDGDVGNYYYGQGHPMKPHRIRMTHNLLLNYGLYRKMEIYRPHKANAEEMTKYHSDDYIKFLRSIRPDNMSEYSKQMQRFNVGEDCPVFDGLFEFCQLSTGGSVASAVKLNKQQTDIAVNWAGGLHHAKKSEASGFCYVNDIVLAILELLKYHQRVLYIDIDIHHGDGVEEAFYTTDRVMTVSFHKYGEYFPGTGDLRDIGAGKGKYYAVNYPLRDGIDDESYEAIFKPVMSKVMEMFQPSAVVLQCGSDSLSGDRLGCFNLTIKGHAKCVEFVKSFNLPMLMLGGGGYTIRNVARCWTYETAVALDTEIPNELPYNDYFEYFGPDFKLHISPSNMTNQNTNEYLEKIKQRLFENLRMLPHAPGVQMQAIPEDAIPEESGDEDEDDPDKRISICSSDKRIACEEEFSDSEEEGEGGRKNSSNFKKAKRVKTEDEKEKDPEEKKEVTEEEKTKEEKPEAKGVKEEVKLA

[7] = target: Histone deacetylase; experiment: Inhibition of HDAC in human HeLa cell extract using fluor de Lys as substrate after 15 mins by fluorometric analysis; format: protein assay
[8] = target: T2, Histone deacetylase (Homo sapiens) (UniProt Q13547+O15379+Q9UBN7+Q92769+Q9UQL6+Q8WUI4+Q9BY41+Q96DB2+P56524+Q9UKV0+Q969S8); conditions: HeLa, at 1 µM
[9] = target: T2, Histone deacetylase (Homo sapiens); experiment: Inhibition of HDAC in human NB4 cells assessed as histone H4 acetylation at 1 uM by densitometric analysis; format: cell-based; conditions: NB-4
How it was run: (§1)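 NB4 cells (1×10^5/ml) exposed 6 h to 0, 0.5, 1 or 2 μM drug (DMSO vehicle ≤0.3%). Lysed in 1% Triton X-100/1 mM PMSF/40 mM Tris-HCl pH 8.0/150 mM NaCl and sonicated. Run on 12.5% SDS-PAGE, blotted, probed with rabbit anti-acetyl-H3 or -H4 plus peroxidase secondary, ECL. Densitometry against α-tubulin, treated vs untreated, from one typical experiment.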

[10] = target: T2, Histone deacetylase (Homo sapiens); experiment: Inhibition of HDAC in human NB4 cells assessed as histone H4 acetylation at 0.5 uM by densitometric analysis; format: cell-based; conditions: NB-4; how it was run: as §1
[11] = tested on: NB-4; experiment: Induction of apoptosis in human NB4 cells assessed increase in apoptotic bodies at 1 to 2 uM using Giemsa staining by microscopic analysis; format: functional, cell-based
[12] = tested on: NB-4; experiment: Induction of apoptosis in human NB4 cells assessed fragmentation using Giemsa staining by microscopic analysis; format: functional, cell-based
[13] = tested on: NB-4; experiment: Induction of apoptosis in human NB4 cells assessed increase in cell shrinking using Giemsa staining by microscopic analysis; format: functional, cell-based
[14] = tested on: NB-4; experiment: Induction of apoptosis in human NB4 cells assessed apoptotic cells at 2 uM using Annexin-V-Fluos and propidium iodide staining by cytofluorimetric analysis (reference value: 7.2 %); format: functional
[15] = tested on: NB-4; experiment: Induction of apoptosis in human NB4 cells assessed apoptotic cells at 1 uM using Annexin-V-Fluos and propidium iodide staining by cytofluorimetric analysis (reference value: 7.2 %); format: functional
[16] = tested on: NB-4; experiment: Induction of apoptosis in human NB4 cells assessed apoptotic cells at 0.5 uM using Annexin-V-Fluos and propidium iodide staining by cytofluorimetric analysis (reference value: 7.2 %); format: functional
[17] = tested on: NB-4; experiment: Cytotoxicity against human NB4 cells assessed as cell viability after 48 hrs by trypan blue exclusion test; format: functional, cell-based; conditions: NB-4, 48 h
[18] = target: T2, Histone deacetylase (Homo sapiens); experiment: Inhibition of HDAC in human NB4 cells assessed as histone H3 acetylation at 1 uM by densitometric analysis; format: cell-based; conditions: NB-4; how it was run: as §1
[19] = target: T2, Histone deacetylase (Homo sapiens); experiment: Inhibition of HDAC in human NB4 cells assessed as histone H3 acetylation at 0.5 uM by densitometric analysis; format: cell-based; conditions: NB-4; how it was run: as §1
[20] = target: T2, Histone deacetylase (Homo sapiens); experiment: Inhibition of HDAC in human NB4 cells assessed as histone H3 acetylation after 6 hrs by Western blot/immunostaining analysis; format: cell-based; conditions: NB-4; how it was run: as §1
[21] = target: T2, Histone deacetylase (Homo sapiens); experiment: Inhibition of HDAC in human NB4 cells assessed as histone H4 acetylation after 6 hrs by Western blot/immunostaining analysis; format: cell-based; conditions: NB-4; how it was run: as §1

SMILES | IC50 [1] | IC50 [2] | IC50 [3] | IC50 [4] | IC50 [5] | IC50 [6] | IC50 [7] | inhibition [8] | also measured
CN1C(=O)C(NC(=O)CCCCCCC(=O)NO)N=C(c2ccccc2)c2ccccc21 (racemic) | 1200 nM | – | – | – | – | – | – | – | –
C[C@@H]1N=C(c2ccccc2)c2cc(C#CCCCC(=O)NO)ccc2NC1=O | 3040 nM | 970 nM | 1400 nM | 2820 nM | 460 nM | 490 nM | 340 nM | 65% | –
CN1C(=O)CN=C(c2ccccc2)c2cc(C#C/C=C/C(=O)NO)ccc21 | 2600 nM | 460 nM | 780 nM | 1300 nM | 7720 nM | 440 nM | 160 nM | 82% | –
O=C(CCCCCCC(=O)N1CCN=C(c2ccccc2)c2ccccc21)NO | 3990 nM | 1440 nM | 1670 nM | 2540 nM | 1120 nM | 250 nM | 180 nM | 82% | –
CN1C(=O)C(NC(=O)CCCCC(=O)NO)N=C(c2ccccc2)c2ccccc21 (racemic) | 1910 nM | 2010 nM | 3280 nM | 5440 nM | > 100000 nM | 420 nM | 380 nM | 70% | –
CN1C(=O)C(N)N=C(c2ccccc2)c2cc(C#CCCCC(=O)NO)ccc21 (racemic) | – | – | – | – | > 100000 nM | 1090 nM | – | – | –
CN1C(=O)CN=C(c2ccccc2)c2cc(C#CCCCC(=O)NO)ccc21 | 1950 nM | 2620 nM | 4970 nM | 5950 nM | – | – | – | 39% | –
CN1C(=O)C(NC(=O)CCCCCC(=O)NO)N=C(c2ccccc2)c2ccccc21 (racemic) | 2560 nM | 1440 nM | 1840 nM | 4420 nM | 180 nM | 270 nM | 320 nM | 73% | –
CN1C(=O)CN=C(c2ccccc2)c2cc(C#CCCC(=O)NO)ccc21 | > 5000 nM | 6540 nM | 8220 nM | 10300 nM | > 100000 nM | 2750 nM | – | 22% | –
CN1C(=O)C(NC(=O)CCCCCCCC(=O)NO)N=C(c2ccccc2)c2ccccc21 (racemic) | 4000 nM | 3930 nM | 4590 nM | 7950 nM | 9080 nM | 480 nM | 600 nM | 57% | –
CN1C(=O)[C@H](NC(=O)CCCCCCC(=O)NO)N=C(c2ccccc2)c2ccccc21 | > 5000 nM | 1070 nM | 1720 nM | 2690 nM | 6500 nM | 700 nM | 310 nM | 73% | –
CN1C(=O)[C@@H](NC(=O)CCCCCCC(=O)NO)N=C(c2ccccc2)c2ccccc21 | 860 nM | 470 nM | 720 nM | 1440 nM | 400 nM | 550 nM | 120 nM | 88% | inhibition [9]: 51%; inhibition [10]: 8%; Activity [11]: Active; Activity [12]: Dose-dependent effect; Activity [13]: Dose-dependent effect; Activity [14]: 83.4%; Activity [15]: 66.2%; Activity [16]: 8.6%; IC50 [17]: 460 nM; inhibition [18]: 84%; inhibition [19]: 50%; inhibition [20]: Dose-dependent effect; inhibition [21]: Dose-dependent effect
CN1C(=O)CN=C(c2ccccc2)c2cc(C#CCCCCC(=O)NO)ccc21 | 4090 nM | 1860 nM | 2670 nM | 2690 nM | 5900 nM | 1900 nM | – | 36% | –
